ChEMBL document CHEMBL3351848, “Novel insights into structure and function of factor XIIIa-inhibitor tridegin” (J Med Chem, 2014)
Calls of active or inactive are those of the source. No cut-off for these calls is given here. Residues, ends and D or L forms follow the SMILES beside them. *: point of attachment. X1 = O=C(c1ccccc1-c1c2ccc(=O)cc-2oc2cc(O)ccc12)*

Columns and labels:
[1] = biological target: T1, Coagulation factor XIII A chain (Homo sapiens) (UniProt P00488); experiment: Binding affinity to nonactivated recombinant F13A subunit (unknown origin) by microscale thermophoresis method
T1 sequence (whole entry): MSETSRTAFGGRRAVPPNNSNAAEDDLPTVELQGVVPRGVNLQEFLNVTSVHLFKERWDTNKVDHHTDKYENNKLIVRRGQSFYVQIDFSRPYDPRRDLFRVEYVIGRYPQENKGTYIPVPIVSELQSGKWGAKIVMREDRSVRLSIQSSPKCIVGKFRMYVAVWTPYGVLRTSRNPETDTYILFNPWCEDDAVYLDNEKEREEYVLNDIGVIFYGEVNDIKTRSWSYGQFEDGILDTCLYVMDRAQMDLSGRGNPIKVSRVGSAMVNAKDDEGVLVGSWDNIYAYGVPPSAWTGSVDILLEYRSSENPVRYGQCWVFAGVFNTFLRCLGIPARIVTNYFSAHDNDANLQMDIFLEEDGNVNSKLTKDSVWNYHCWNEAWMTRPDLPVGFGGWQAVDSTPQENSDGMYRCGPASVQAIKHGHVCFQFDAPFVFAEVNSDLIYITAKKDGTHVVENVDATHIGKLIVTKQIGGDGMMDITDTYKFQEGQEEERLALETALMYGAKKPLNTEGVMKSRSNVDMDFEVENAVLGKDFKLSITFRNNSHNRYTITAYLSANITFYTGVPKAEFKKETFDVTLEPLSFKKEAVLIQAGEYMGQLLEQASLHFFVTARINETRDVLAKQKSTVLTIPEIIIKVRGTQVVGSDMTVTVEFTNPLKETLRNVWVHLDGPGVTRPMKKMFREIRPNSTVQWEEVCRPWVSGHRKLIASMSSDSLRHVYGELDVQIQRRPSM
Outline: (§1)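 Carboxyfluorescein-labeled peptide (2 μM solution, before mixing) in 50 mM Tris-HCl pH 7.5, 0.9% w/v NaCl, with Tween-20 to 0.1% final. Mixed with an equal volume of protein (FXIIIa, FXIII-A or FXIII-B) in the same buffer, 15 concentrations spanning 3.1 μM to 0.1 nM. After 20 min incubation, the mixture was loaded into glass capillaries and thermophoresis read three times per capillary.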

[2] = biological target: T2, Coagulation factor XIII B chain (Homo sapiens) (UniProt P05160); experiment: Binding affinity to nonactivated recombinant F13B subunit (unknown origin) by microscale thermophoresis method; outline: as §1
T2 sequence (whole entry): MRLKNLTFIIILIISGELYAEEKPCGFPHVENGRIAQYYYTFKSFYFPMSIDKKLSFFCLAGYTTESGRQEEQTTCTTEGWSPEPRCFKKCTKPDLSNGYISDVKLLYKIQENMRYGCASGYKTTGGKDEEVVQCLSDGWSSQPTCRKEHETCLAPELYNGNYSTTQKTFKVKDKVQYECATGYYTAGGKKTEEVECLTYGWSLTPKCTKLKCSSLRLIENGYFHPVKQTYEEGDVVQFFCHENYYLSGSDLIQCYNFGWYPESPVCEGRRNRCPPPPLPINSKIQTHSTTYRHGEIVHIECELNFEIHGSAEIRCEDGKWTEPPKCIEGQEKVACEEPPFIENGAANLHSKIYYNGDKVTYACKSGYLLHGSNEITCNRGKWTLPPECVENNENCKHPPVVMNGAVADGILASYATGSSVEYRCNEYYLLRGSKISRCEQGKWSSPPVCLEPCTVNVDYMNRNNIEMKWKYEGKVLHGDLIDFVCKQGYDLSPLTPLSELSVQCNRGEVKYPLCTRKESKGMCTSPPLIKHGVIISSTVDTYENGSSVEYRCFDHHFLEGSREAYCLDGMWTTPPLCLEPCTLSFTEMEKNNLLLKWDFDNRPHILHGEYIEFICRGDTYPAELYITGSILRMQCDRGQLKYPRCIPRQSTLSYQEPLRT

[3] = biological target: T3, Protein-glutamine gamma-glutamyltransferase (Homo sapiens) (UniProt P21980); experiment: Inhibition of human TGase-2 using fluorogenic FRET substrate at 10 uM
T3 sequence (whole entry): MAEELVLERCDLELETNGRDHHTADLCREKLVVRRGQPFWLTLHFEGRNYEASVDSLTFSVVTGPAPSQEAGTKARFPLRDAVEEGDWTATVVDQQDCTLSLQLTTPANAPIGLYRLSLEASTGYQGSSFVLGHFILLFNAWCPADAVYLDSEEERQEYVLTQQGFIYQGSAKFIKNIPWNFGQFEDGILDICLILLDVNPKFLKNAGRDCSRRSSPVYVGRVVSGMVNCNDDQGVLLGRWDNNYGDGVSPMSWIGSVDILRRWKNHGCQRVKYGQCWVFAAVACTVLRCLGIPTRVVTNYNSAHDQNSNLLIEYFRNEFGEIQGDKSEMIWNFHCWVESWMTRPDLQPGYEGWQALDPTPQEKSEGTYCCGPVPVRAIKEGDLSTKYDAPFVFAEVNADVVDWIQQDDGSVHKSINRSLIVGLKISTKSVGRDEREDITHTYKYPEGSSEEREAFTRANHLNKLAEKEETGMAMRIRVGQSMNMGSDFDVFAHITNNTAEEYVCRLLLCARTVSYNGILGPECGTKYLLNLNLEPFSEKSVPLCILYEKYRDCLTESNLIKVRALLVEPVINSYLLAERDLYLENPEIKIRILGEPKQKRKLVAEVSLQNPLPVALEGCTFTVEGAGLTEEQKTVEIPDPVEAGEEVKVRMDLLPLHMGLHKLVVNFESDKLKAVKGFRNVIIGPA

[4] = biological target: T4, Coagulation factor XIII A chain (Homo sapiens, UniProt P00488); experiment: Inhibition of recombinant F13a (unknown origin) using H-Tyr-Glu(pNA)-Val-Lys-Val-Ile-Gly-NH2 as substrate by chromogenic assay
T4 sequence (P00488 whole entry): T1 sequence (whole entry)

[5] = biological target: T4, Coagulation factor XIII A chain; experiment: Binding affinity to recombinant F13A (unknown origin) by microscale thermophoresis method; outline: as §1

Row | SMILES | Activity [1] | Activity [2] | inhibition [3] | IC50 [4] | Kd [5]
1 | CC[C@H](C)[C@H](NC(=O)[C@H](CC(=O)O)NC(=O)[C@H](CC(=O)O)NC(=O)[C@H](CCSC)NC(=O)[C@@H]1CCCN1C(=O)[C@H](CCCCN)NC(=O)[C@@H](NC(=O)[C@H](CC(C)C)NC(=O)[C@H](CCC(=O)O)NC(=O)[C@H](CO)NC(=O)[C@H](CCCNC(=N)N)NC(=O)[C@@H]1CCCN1C(=O)[C@@H](N)CCCNC(=N)N)[C@@H](C)CC)C(=O)N[C@@H](Cc1ccc(O)cc1)C(=O)N[C@@H](CCC(N)=O)C(=O)N[C@@H](CCCNC(=N)N)C(=O)N1CCC[C@H]1C(=O)N[C@H](C(=O)N[C@@H](CCC(=O)O)C(=O)N[C@@H](Cc1ccccc1)C(=O)N1CCC[C@H]1C(=O)N[C@@H](CC(N)=O)C(=O)N[C@@H](CC(C)C)C(=O)N1CCC[C@H]1C(=O)N[C@@H](CC(C)C)C(=O)N[C@@H](CCCCN)C(=O)N1CCC[C@H]1C(=O)N[C@@H](CCCNC(=N)N)C(=O)N[C@@H](CCC(=O)O)C(=O)O)C(C)C (H-RPRSELIKPMDDIYQRPVEFPNLPLKPRE-OH) | inactive | inactive | < 10% | 2200 nM | 
2 | CC[C@H](C)[C@H](NC(=O)[C@H](CC(=O)O)NC(=O)[C@H](CC(=O)O)NC(=O)[C@H](CCSC)NC(=O)[C@@H]1CCCN1C(=O)[C@H](CCCCN)NC(=O)[C@@H](NC(=O)[C@H](CC(C)C)NC(=O)[C@H](CCC(=O)O)NC(=O)[C@H](CO)NC(=O)[C@H](CCCNC(=N)N)NC(=O)[C@@H]1CCCN1C(=O)[C@H](CCCNC(=N)N)NC(=O)c1ccccc1-c1c2ccc(=O)cc-2oc2cc(O)ccc12)[C@@H](C)CC)C(=O)N[C@@H](Cc1ccc(O)cc1)C(=O)N[C@@H](CCC(N)=O)C(=O)N[C@@H](CCCNC(=N)N)C(=O)N1CCC[C@H]1C(=O)N[C@H](C(=O)N[C@@H](CCC(=O)O)C(=O)N[C@@H](Cc1ccccc1)C(=O)N1CCC[C@H]1C(=O)N[C@@H](CC(N)=O)C(=O)N[C@@H](CC(C)C)C(=O)N1CCC[C@H]1C(=O)N[C@@H](CC(C)C)C(=O)N[C@@H](CCCCN)C(=O)N1CCC[C@H]1C(=O)N[C@@H](CCCNC(=N)N)C(=O)N[C@@H](CCC(=O)O)C(=O)O)C(C)C (X1-RPRSELIKPMDDIYQRPVEFPNLPLKPRE-OH) | inactive | inactive |  |  | 800 nM
3 | CC[C@H](C)[C@H](NC(=O)[C@H](CC(=O)O)NC(=O)[C@H](CC(=O)O)NC(=O)[C@H](CCSC)NC(=O)[C@@H]1CCCN1C(=O)[C@H](CCCCN)NC(=O)[C@@H](NC(=O)[C@H](CC(C)C)NC(=O)[C@H](CCC(=O)O)NC(=O)[C@H](CO)NC(=O)[C@H](CCCNC(=N)N)NC(=O)[C@@H]1CCCN1C(=O)[C@H](CCCNC(=N)N)NC(=O)[C@H](CS)NC(=O)[C@H](CCC(N)=O)NC(=O)[C@@H]1CCCN1C(=O)[C@@H](NC(=O)[C@H](Cc1ccccc1)NC(=O)[C@H](C)N)[C@@H](C)CC)[C@@H](C)CC)C(=O)N[C@@H](Cc1ccc(O)cc1)C(=O)N[C@@H](CCC(N)=O)C(=O)N[C@@H](CCCNC(=N)N)C(=O)N1CCC[C@H]1C(=O)N[C@H](C(=O)N[C@@H](CCC(=O)O)C(=O)N[C@@H](Cc1ccccc1)C(=O)N1CCC[C@H]1C(=O)N[C@@H](CC(N)=O)C(=O)N[C@@H](CC(C)C)C(=O)N1CCC[C@H]1C(=O)N[C@@H](CC(C)C)C(=O)N[C@@H](CCCCN)C(=O)N1CCC[C@H]1C(=O)N[C@@H](CCCNC(=N)N)C(=O)N[C@@H](CCC(=O)O)C(=O)O)C(C)C (H-AFIPQCRPRSELIKPMDDIYQRPVEFPNLPLKPRE-OH) | inactive | inactive |  | 1700 nM | 
4 | CC[C@H](C)[C@H](NC(=O)[C@H](CC(=O)O)NC(=O)[C@H](CC(=O)O)NC(=O)[C@H](CCSC)NC(=O)[C@@H]1CCCN1C(=O)[C@H](CCCCN)NC(=O)[C@@H](NC(=O)[C@H](CC(C)C)NC(=O)[C@H](CCC(=O)O)NC(=O)[C@@H](N)CO)[C@@H](C)CC)C(=O)N[C@@H](Cc1ccc(O)cc1)C(=O)N[C@@H](CCC(N)=O)C(=O)N[C@@H](CCCNC(=N)N)C(=O)N1CCC[C@H]1C(=O)N[C@H](C(=O)N[C@@H](CCC(=O)O)C(=O)N[C@@H](Cc1ccccc1)C(=O)N1CCC[C@H]1C(=O)N[C@@H](CC(N)=O)C(=O)N[C@@H](CC(C)C)C(=O)N1CCC[C@H]1C(=O)N[C@@H](CC(C)C)C(=O)O)C(C)C (H-SELIKPMDDIYQRPVEFPNLPL-OH) |  |  |  | 1900 nM | 
